PRMT1 FP inh: blocks human protein arginine methyltransferase 1 | Q99873 | recombinant PRMT1, activity-based probe fluorescence polarization | actives 1.3% (n = 370,000) | inhibition, % at 2.79 µM | AID 652257;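 active = inhibition above about 21% made by adding two undisclosed values, limit read from the data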
GSTO1 inh: GSTO1 inhibition, counter-screen for RBBP9 inhibitors. P78417. recombinant GSTO1, activity-based probe fluorescence polarization. inhibition, % at 5.96 µM. actives 1.1% (n = 300,000). AID 1974;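 active = inhibition above the campaign mean inhibition plus 3 SD, cut at about 35% in these data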;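 note: 0% = GSTO1-1 with DMSO and 100% = wells lacking GSTO1-1 enzyme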
Target sequence (P78417 whole entry, looked up): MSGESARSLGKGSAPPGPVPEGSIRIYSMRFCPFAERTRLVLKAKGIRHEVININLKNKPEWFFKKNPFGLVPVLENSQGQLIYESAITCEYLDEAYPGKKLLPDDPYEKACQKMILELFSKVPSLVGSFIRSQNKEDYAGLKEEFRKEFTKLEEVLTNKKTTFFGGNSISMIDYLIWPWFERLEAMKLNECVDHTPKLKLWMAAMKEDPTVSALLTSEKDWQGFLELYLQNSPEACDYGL
PAD4 FP inh: PAD4 (human) enzyme inhibition; Q9UM07; recombinant PAD4, RCA probe fluorescence polarization; inhibition, % at 6.36 µM; actives 0.41% (n = 330,000); AID 485272;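 active = percent inhibition above a cutoff equal to the mean of all tested compounds plus 3 SD, cut at about 15% in these data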;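 note: 0% = PAD4 with RCA probe and DMSO and 100% = probe without PAD4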
RBBP9 inhibitor: inhibitors of human serine hydrolase RBBP9. O75884. inhibition, % at 7.94 µM. actives 0.2% (n = 220,000). recombinant RBBP9, FP-Rh probe fluorescence polarization;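 active = inhibition above the campaign mean of all tested compounds plus 3 SD, cut at about 14% in these data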;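 note: plate controls were DMSO wells with RBBP9 for no effect and wells lacking RBBP9 protein for full effect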
Target sequence (O75884 whole entry, looked up): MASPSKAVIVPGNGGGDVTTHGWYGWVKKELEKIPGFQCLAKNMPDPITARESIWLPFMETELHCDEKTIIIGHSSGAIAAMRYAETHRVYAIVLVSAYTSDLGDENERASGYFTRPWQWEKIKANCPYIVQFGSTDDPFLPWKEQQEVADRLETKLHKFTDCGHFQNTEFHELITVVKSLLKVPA
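System: RBBP9 protein / Quantity: 2.5 µM RBBP9 dispensing solution, before mixing / Also added: Serine-hydrolase probe FP-Rh, 375 nM pre-mixing / Dosing: 7.94 µM single dose, 0.794% DMSO / Timing: enzyme-compound preincubation 30 min, then probe labeling 45 min, 25 °C / Signal: FP readout at 525/598 nm / Controls: DMSO-treated enzyme wells and wells lacking RBBP9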
SIAE primary: blocks human sialic acid acetylesterase; Q9HAT2; SIAE FP-Rh probe binding, fluorescence polarization; inhibition, % at 9.66 µM; actives 0.69% (n = 370,000);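 active = inhibition above a cutoff: mean of compounds within the control limits plus 3 SD of those, cut at about 17% in these data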;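 note: 0% = plate median of compound wells and 100% = probe without SIAE protein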
SIAE inh conf: confirmation of human SIAE inhibitors | inhibition, % at 9.66 µM | shares compounds with SIAE primary | SIAE FP-Rh activity-based probe, fluorescence polarization | actives 13% (n = 2,300);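 active = mean inhibition of the replicates above the hit cutoff set in the primary screen, cut at about 17% in these data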;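 note: 0% = SIAE with DMSO and probe and 100% = probe without SIAE; inhibitors lower polarization as more probe stays unbound to SIAE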
* marks the source's active call; other numbers are inactive results; . = not tested or not shown. A selection: hits, their analogues and other compounds. The true share with any hit is near 2.7%.

SMILES	PRMT1 FP inh	GSTO1 inh	PAD4 FP inh	RBBP9 inhibitor	SIAE primary	SIAE inh conf
Cc1ccccc1Cn1c(=N)n(CC(=O)c2ccco2)c2ccccc21	-2	14	0	-7	22*	3
CC(C)C1Nc2ccc(S(N)(=O)=O)cc2C2C=CCC21 (stereo not drawn)	8	16	-13	-8	9	.
CO[C@@]1(NC(=O)Cc2cccs2)C(=O)N2C(C(=O)O)=C(COC(N)=O)CS[C@@H]21	15	0	-3	0	3	.
Cc1ccc(S(=O)(=O)N2CCC(C(=O)NCCCN3CCOCC3)CC2)cc1C	-4	11	-4	.	18*	3
CCOC(=O)C(NC(=O)Nc1ncccn1)(Oc1ccccc1)C(F)(F)F (stereo not drawn)	3	-2	-1	-7	24*	3
CN(CC(=O)Nc1ccccc1C(=O)Nc1ccccc1)C1CCCCC1	-1	.	4	.	-4	.
O=C(O)CSc1c2c(nc3cc(C(=O)N4CCOCC4)ccc13)CCCC2	3	0	3	-7	27*	5
C/C(=N\NC(=O)C(c1ccccc1)c1ccccc1)c1ccccn1	-4	7	2	-3	8	.
Cc1cccc(CCN(C(=O)c2snc(C(N)=O)c2N)C(C(=O)NCC2CCCO2)c2ccc(F)cc2)c1 (stereo not drawn)	0	.	.	.	-6	.
COc1ccc(CNC(=O)COC(=O)C2CC2C)cc1OC (stereo not drawn)	-1	7	-4	.	24*	-2
CCOC(=O)Cc1csc(SCC(=O)Nc2nccs2)n1	-2	3	1	.	5	.
NS(=O)(=O)c1ccc(N/N=C/C=C/c2ccccc2[N+](=O)[O-])cc1	-2	4	-2	.	24*	0
CSc1ccccc1NC(=O)c1ccccc1	0	22	1	-1	5	.
Cc1ccc(OCCn2cc(/C=N/NC(=O)c3ccncc3)c3ccccc32)cc1	-1	-21	3	3	29*	-1
CCn1cc(C(=O)NCc2ccc(C)o2)c2cc(OC)c(OC)cc2c1=O	13	-1	0	-6	-2	.
O=[N+]([O-])c1cccc(-c2csc(N/N=C/c3cccc(O)c3)n2)c1	0	-10	-2	-6	27*	0
CCOc1cccc(/C=N/N2CCN(c3ccc(Cl)cc3)CC2)c1O	-7	-1	4	.	21*	1
CCNC(=O)NC(=O)COC(=O)c1cccc(S(=O)(=O)N2CC3(C)CC2CC(C)(C)C3)c1 (stereo not drawn)	-2	-7	-2	.	-1	.
CCNC(=S)NNC(=O)c1cc(-c2cccc(OC)c2)nc2ccccc12	-3	-15	-3	-6	22*	1
O=C1CC(NCC2CCCO2)C(=O)N1c1ccc(Cl)cc1 (stereo not drawn)	1	-3	5	-2	-3	.
CCOc1ccc(OCCC(=O)OCC(=O)Nc2ccc3c(c2)OCO3)cc1	2	8	-7	.	2	.
Clc1ncc(CN2CCN(Cc3ccccc3)CC2)s1	-3	-4	1	-1	28*	-3
O=C(N1CCCC1)n1c(Cc2ccccc2)nc2ccccc21	-3	2	-4	6	19*	2
C/C(=C\C(=O)c1ccccc1)Nc1ccc(Br)c(Cl)c1	-2	-6	1	.	18*	2
CC1CC(C)CN(C(=O)COC(=O)c2cccc(S(=O)(=O)N(C)c3ccccc3)c2)C1 (stereo not drawn)	4	.	.	.	-4	.
SMILES	PRMT1 FP inh	GSTO1 inh	PAD4 FP inh	RBBP9 inhibitor	SIAE primary	SIAE inh conf
O=C(C[n+]1cccc2ccccc21)c1ccc(Br)cc1	1	4	-4	.	20*	-4
Cc1ccc(NS(=O)(=O)c2ccc3c(c2)C(=O)c2ccccc2C3=O)c(C)c1	-2	10	4	0	18*	4
O=C(c1ccc([N+](=O)[O-])cc1)N1CCOCC1	-4	.	.	.	18*	-3
CC(=O)NC1C(=O)N=C(SCc2ccccc2)NC1=O (stereo not drawn)	0	9	-4	4	1	.
S=C(NCC1CCCO1)N1CCN(c2ccccc2)CC1 (stereo not drawn)	-2	2	-2	1	0	.
C[C@@H]1Cc2c(O)c(O)cc(O)c2C(=O)O1	.	28	-3	.	.	.
COc1cc(Cn2nnc3ccccc32)cc(Br)c1O	1	5	-1	.	23*	2
O=C(CN1C(=O)C2CC=CCC2C1=O)Nc1cc(C(F)(F)F)ccc1N1CCCC1 (stereo not drawn)	5	30	0	.	6	.
Cc1cccc(C)c1N1CCN(C(=O)Nc2ccc3c(c2)OCCO3)CC1	-2	-2	-5	-5	-1	.
C=CCn1c(SCC(=O)NCC2CCCO2)nc2scc(-c3ccc(OC)cc3)c2c1=O (stereo not drawn)	4	-2	-5	.	-1	.
NNc1nc2ccc(F)cc2s1	2	1	1	-4	11	.
O=C(Nc1ccccc1C(=O)O)c1ccc(Cl)c(S(=O)(=O)N2CCOCC2)c1	-3	-3	-1	-6	-11	.
COc1ccc(NS(=O)(=O)c2cc(NC(=O)c3cccs3)ccc2N2CCCC2)cc1	-3	-5	2	-19	26*	-31
Nc1ccc(N2CCOCC2)c(S(=O)(=O)Nc2ccccc2Cl)c1	1	.	1	.	39*	2
COC(=O)C1CN(Cc2ccc(C)cc2)CCS(=O)(=O)N1Cc1cn(Cc2ccc(F)cc2)nn1 (stereo not drawn)	-2	.	.	.	60*	-3
Cc1cc(-c2ccccc2)c(C#N)c(=S)[nH]1	19	6	-4	-4	-1	.
Cc1ccccc1Cn1c2ccccc2c2cnn(CC(=O)NCc3ccccn3)c(=O)c21	2	8	-4	.	20*	0
Cc1ccc(NC(=O)Cn2c(=O)n(Cc3ccco3)c(=N)c3c4c(sc32)COC(C)(C)C4)cc1	0	5	-3	-4	-2	.
CCC(=O)N1CCC(C)(C(=O)Nc2ccc(OC)c(OC)c2)C1 (stereo not drawn)	6	.	.	.	18*	4
Cc1ccc(/C=N/N(C)C2=NS(=O)(=O)c3ccccc32)o1	.	-9	0	2	.	.
O=[N+]([O-])c1cccc(N/N=C/c2ccc(N3CCOCC3)cc2)c1	6	4	2	.	18*	6
Cc1ccc(NC2=C/C(=N/S(=O)(=O)c3cccs3)c3ccccc3C2=O)cc1C	-3	30	-17	-3	7	.
O=C(Nc1cccc(Cl)c1)Nc1ccon1	4	1	0	.	-14	.
COc1ccc(S[C@]2(C(=O)N3CCOCC3)CC(=O)N(c3ccccc3)[C@@H]2c2ccc(OC)cc2)cc1	6	.	.	.	1	.
C#CCOCCOCCOCCNc1nc(N2CCN(C(=O)[C@H](C)n3cc(CCC(=O)O)nn3)CC2)nc(N2CCN(C(=O)[C@H](C)n3cc(CCC(=O)O)nn3)CC2)n1	1	.	.	.	1	.
COc1cc(NC(=O)C2CCCN(S(=O)(=O)c3cccs3)C2)cc(OC)c1 (stereo not drawn)	2	.	.	.	-1	.
CCC(CC)NC(=O)COC(=O)CCC(=O)c1cccs1	1	0	-2	-4	7	.
Cc1[nH]c(=S)sc1Cc1ccc(Cl)c(Cl)c1	13	-4	0	-4	-1	.
CC(C)(C)c1ccc(OCCNC(=S)Nc2ccccc2)cc1	-2	-10	1	-6	17*	-11

Compound activity: PubChem, The Scripps Research Institute Molecular Screening Center
